In one assay the test system is Aspergillus fumigatus. The assay is described as follows: Antimicrobial activity against Aspergillus fumigatus ATCC 90906. In kind it is functional, organism-based.
The test system of a further assay is Cryptococcus neoformans. Briefly: Antimicrobial activity against Cryptococcus neoformans ATCC 90113. Format: functional, organism-based.
In a further assay the test system is Candida albicans. The assay is described as follows: Antimicrobial activity against Candida albicans ATCC 90028. In kind it is functional, organism-based.
The subject of assay [1] is Mycobacterium intracellulare. Briefly: Antimicrobial activity against Mycobacterium intracellular ATCC 23068. In kind it is functional, organism-based.
The test system of assay [2] is Mycobacterium tuberculosis. The assay is described as follows: Antibacterial activity against Mycobacterium tuberculosis H37Rv at 16 ug/mL by micro plate alamar blue assay. In kind it is functional. Summed up: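 M. tuberculosis H37Rv ATCC 27294 grown in BACTEC 12B medium; microplate Alamar blue assay (MABA). Primary screen at a single concentration of 16 µg/mL, read as percent inhibition.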
(In general: The colour change of resazurin is a common sign of viable cells or microbes.)

The next assay relates to SK-OV-3. Briefly: Cytotoxicity against human SK-OV3 cells. In kind it is functional. Summed up: (§1)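 NCI Developmental Therapeutics Program cell panel. GI50 is the concentration that reduces growth of treated cells to half that of untreated controls. TGI is the concentration that completely halts growth.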
The next assay has as its system ACHN. The assay is described as follows: Cytotoxicity against human ACHN cells. Format: functional. A digest of the protocol: as §1
In the next assay the test system is PC-3. The assay is described as follows: Cytotoxicity against human PC3 cells. In kind it is functional. Summed up:
as §1

Another assay concerns DU-145. The assay is described as follows: Cytotoxicity against human DU145 cells. In kind it is functional. A digest of the protocol:
as §1

For a further assay, the system named is Hs-578T. Briefly: Cytotoxicity against human HS578T cells. Format: functional. A digest of the protocol:
as §1

A further assay has as its system A549. Briefly: Cytotoxicity against human A549 cells. In kind it is functional. Summed up:
as §1

Another assay has as its system NCI-H322M. Briefly: Cytotoxicity against human NCI-H322M cells. In kind it is functional. A digest of the protocol: as §1
A further assay has as its system RPMI-8226. The assay is described as follows: Cytotoxicity against human RPMI8226 cells. Format: functional. A digest of the protocol: as §1
The subject of the next assay is COLO 205. The assay is described as follows: Cytotoxicity against human COLO205 cells. In kind it is functional. A digest of the protocol:
as §1

The subject of a further assay is HCC 2998. Briefly: Cytotoxicity against human HCC2998 cells. Format: functional. Summed up: as §1
A further assay deals with HCT-15. Briefly: Cytotoxicity against human HCT15 cells. In kind it is functional. Summed up: as §1
A further assay concerns HT-29. Briefly: Cytotoxicity against human HT29 cells. In kind it is functional. Summed up: as §1
The test system of another assay is KM12. Briefly: Cytotoxicity against human KM12 cells. Format: functional. A digest of the protocol:
as §1

For a further assay, the system named is SNB-75. Briefly: Cytotoxicity against human SNB75 cells. Format: functional. Summed up:
as §1

The next assay has as its system UACC-257. Briefly: Cytotoxicity against human UACC257 cells. Format: functional. A digest of the protocol: as §1

In brackets after ≈: the same amount, converted by molar mass.

We go through 5 molecules from ChEMBL document CHEMBL1148762, “Lysosome and HER3 (ErbB3) selective anticancer agent kahalalide F: semisynthetic modifications and antifungal lead-exploration studies” (J Med Chem, 2007).

As for `C/C=C1\NC(=O)[C@H](Cc2ccccc2)NC(=O)[C@@H](C(C)C)NC(=O)[C@@H]([C@@H](C)CC)NC(=O)[C@H](NC(=O)[C@H](NC(=O)[C@H](CCCN(CCCCCC)CCCCCC)NC(=O)[C@H]2CCCN2C(=O)[C@H](NC(=O)[C@@H](NC(=O)[C@@H](NC(=O)[C@H](NC(=O)CCCC(C)C)C(C)C)[C@@H](C)O)C(C)C)C(C)C)[C@@H](C)CC)[C@@H](C)OC(=O)[C@H](C(C)C)NC1=O`, the IC50 (in general, the concentration needed to halve the response being measured) in the assay with Aspergillus fumigatus was over 12200 nM; with Cryptococcus neoformans, 6710 nM; in the assay on Candida albicans, over 12200 nM; in assay [1], over 20000 nM.
For `C/C=C1\NC(=O)[C@H](Cc2ccccc2)NC(=O)[C@@H](C(C)C)NC(=O)[C@@H]([C@@H](C)CC)NC(=O)[C@H](NC(=O)[C@H](NC(=O)[C@H](CCCN(Cc2ccc(F)cc2)Cc2ccc(F)cc2)NC(=O)[C@H]2CCCN2C(=O)[C@H](NC(=O)[C@@H](NC(=O)[C@@H](NC(=O)[C@H](NC(=O)CCCC(C)C)C(C)C)[C@@H](C)O)C(C)C)C(C)C)[C@@H](C)CC)[C@@H](C)OC(=O)[C@H](C(C)C)NC1=O`, the IC50 (in the assay with Aspergillus fumigatus; with Cryptococcus neoformans; in the assay with Candida albicans; in assay [1]) was over 11800 nM in each case.
Consider `C/C=C(\NC(=O)[C@H](Cc1ccccc1)NC(=O)[C@H](NC(=O)[C@H](NC(=O)[C@H](NC(=O)[C@H](NC(=O)[C@H](CCCN)NC(=O)[C@H]1CCCN1C(=O)[C@H](NC(=O)[C@@H](NC(=O)[C@@H](NC(=O)[C@H](NC(=O)CCCC(C)C)C(C)C)[C@@H](C)O)C(C)C)C(C)C)[C@@H](C)CC)[C@@H](C)O)[C@@H](C)CC)C(C)C)C(=O)N[C@H](C(=O)O)C(C)C` [KAHALALIDE G], for which the IC50 (with Aspergillus fumigatus; in the assay with Cryptococcus neoformans; in the assay with Candida albicans; in assay [1]) was over 13400 nM in each case. In addition, in assay [2], at 16 µg/mL the inhibition was 29%.
Take `CC(=O)O[C@H]1C(=O)[C@@]2(C)[C@H]([C@H](OC(=O)c3ccccc3)[C@]3(O)C[C@H](OC(=O)[C@H](O)[C@@H](NC(=O)c4ccccc4)c4ccccc4)C(C)=C1C3(C)C)[C@]1(OC(C)=O)CO[C@@H]1C[C@@H]2O` [PACLITAXEL]: the GI50 (in general, the concentration that inhibits growth by half) with SK-OV-3 came out at 8 nM; in the assay with ACHN, 398 nM; in the assay on PC-3, 4 nM; with DU-145, 5 nM; in the assay with Hs-578T it was 3 nM; with A549 it was 4 nM. For the same molecule, the GI50 in the assay with NCI-H322M turned out to be 13 nM; in the assay with RPMI-8226, 2 nM; with COLO 205, 3 nM; in the assay on HCC 2998 it was 3 nM; with HCT-15, 158 nM; in the assay on HT-29 it was 2 nM. The GI50 in the assay on KM12 turned out to be 4 nM; in the assay on SNB-75, 4 nM; in the assay with UACC-257, 40 nM. The TGI – broadly, the concentration giving total growth inhibition – with SK-OV-3 is 15800 nM; in the assay on ACHN it was 12600 nM; with PC-3, 10000 nM; in the assay on DU-145 it was 794 nM; in the assay on Hs-578T, 100 nM; in the assay with A549, 25100 nM. Further, the TGI came out at 6310 nM in the assay with NCI-H322M; 5010 nM with RPMI-8226; 316 nM in the assay on COLO 205; 126 nM in the assay on HCC 2998; 15800 nM in the assay with HCT-15; 251 nM with HT-29. Besides, the TGI with KM12 was determined as 15800 nM; with SNB-75, 126 nM; in the assay on UACC-257 it was 25100 nM.
As to `O=C(O)c1cn(C2CC2)c2cc(N3CCNCC3)c(F)cc2c1=O` [CIPROFLOXACIN], in [1], the IC50 turned out to be 420 nM, the MBC (usually the smallest concentration meeting the test's criterion for killing) is over 1 µM and the MIC (commonly the lowest concentration found to suppress growth) was 1 µM (≈ 0.331 µg/mL).
